Published values of several laboratories.
Cell line: A549
Read-out: cell growth or viability

With O=C1OC2(c3ccccc31)c1ccc(O)c(I)c1Oc1c2ccc(O)c1I the CC50 was > 200 µM (CCK-8; 48 h).
With CCN(Cc1cnc2nc(N)nc(N)c2n1)c1ccc(C(=O)c2ccccc2)cc1 the GI50 was 0.23 µM (ATP luminescence).
O=C1OC2(c3cc(Cl)c(O)cc3Oc3cc(O)c(Cl)cc32)c2ccccc21 has a CC50 of > 200 µM (CCK-8; 48 h).
C=C(C)C(CC=C(C)C)Cc1c(O)cc(OC)c2c1O[C@H](c1ccc(O)cc1O)CC2=O (single isomer, unassigned; (-)) has an IC50 of 50.5 µM (MTT).
O=C(O)CCCC/C=C\CCCc1ccccc1 has an IC50 of 61 µM (MTS).
With CC(=O)O[C@H]1C(=O)[C@@]2(C)[C@H]([C@H](OC(=O)c3ccccc3)[C@]3(O)C[C@H](OC(=O)[C@H](O)[C@@H](NC(=O)c4ccccc4)c4ccccc4)C(C)=C1C3(C)C)[C@]1(OC(C)=O)CO[C@@H]1C[C@@H]2O the IC50 was 0.45 µM (MTT; 48 h).
For O=C1OC2(c3ccc(O)cc3Oc3cc(O)ccc32)c2ccccc21, the CC50 was > 200 µM (CCK-8; 48 h).
CN(Cc1cnc2nc(N)nc(N)c2n1)c1ccc(C(=O)N2CCCCC2)cc1 has a GI50 of 34.9 µM (ATP luminescence).
The IC50 of O=C(O)CCCCC#CCCCC1CCCCC1 is reported as 40 µM (MTS; 24 h).
For C=C(C)C(O)Cc1c(O)c(CC=C(C)C)c2occ(-c3ccc(O)cc3)c(=O)c2c1O (stereo not drawn), the viability was 91.6% (MTT; 100 µg/mL).
COc1cccc2c1C(=O)c1c(O)c3c(c(O)c1C2=O)C[C@@](O)(C(=O)CO)C[C@@H]3O[C@H]1C[C@H](N)[C@H](O)[C@H](C)O1 gave an IC50 of 1.4 µM (MTT; 48 h).
CCCCCCCCCC#CCCCCC(=O)O gave an IC50 of 16 µM (MTS; 24 h).
The CC50 of COc1cc2oc(-c3ccc(O)cc3O)c(CC=C(C)C)c(=O)c2c(O)c1/C=C/C(C)C is reported as 38 µM (crystal violet; 72 h).
The CC50 of O=C1OC2(c3ccccc31)c1cc(Br)c(O)c(Br)c1Oc1c2cc(Br)c(O)c1Br is reported as > 200 µM (CCK-8; 48 h).
CCOC(=O)C1CCN(C(=O)c2ccc(N(CC)Cc3cnc4nc(N)nc(N)c4n3)cc2)CC1 has a GI50 of 4.38 µM (ATP luminescence).
